Source: ChEMBL document CHEMBL4229368, “N,N'-disubstituted cinnamamide derivatives potentiate ciprofloxacin activity against overexpressing NorA efflux pump Staphylococcus aureus 1199B strains” (Eur J Med Chem, 2018)

Legend:
Staphylococcus aureus [1] = test: Potentiation of ciprofloxacin-induced antibacterial activity against wild type Staphylococcus aureus SA1199 assessed as fold reduction in ciprofloxacin MIC at 20.6 uM after 18 to 24 hrs by broth microdilution method; assay type: functional
Summary of the method: (§1)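 Ciprofloxacin MIC by CLSI/CASFM broth microdilution in Mueller-Hinton II, two-fold serial dilutions, inoculum 5.10⁵ CFU/mL, 37 °C for 18-24 h. MIC is the lowest concentration with no visible growth. Test agent co-administered at a fixed final concentration without antibacterial activity (10 or 30 µg/mL, or 1/4 MIC where intrinsically active). Result is fold reduction of ciprofloxacin MIC. At least three independent experiments.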

[2] = Cytotoxicity against human MRC5 cells assessed as reduction in cell viability after 72 hrs by MTT assay; assay type: cell-based
Summary of the method: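 MRC5 human lung fibroblasts plated in triplicate at 6000 cells/well in MEM with 10% FBS and incubated overnight at 37 °C, 5% CO2. Compound or DMSO vehicle applied for 72 h, then MTT 1 mg/mL added for 3 h at 37 °C. Formazan dissolved in 0.01 M HCl in isopropanol for 15 min. A570 read minus A690; GI50 as mean SD of ≥3 independent experiments.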

Staphylococcus aureus [3] = test: Growth inhibition of wild type Staphylococcus aureus SA1199 assessed as non-toxic concentration after 18 to 24 hrs by broth microdilution method; assay type: organism-based; conditions: pooled result: one value given for 2 cell lines, strains, targets or settings, read-out: Activity
[4] = target: T1, Quinolone resistance protein NorA (Staphylococcus aureus) (UniProt P0A0J7); test: Inhibition of NorA in Staphylococcus aureus SA1199B assessed as potentiation of ciprofloxacin-induced antibacterial activity by measuring fold reduction in ciprofloxacin MIC at 20.6 uM after 18 to 24 hrs by broth microdilution method; summary of the method: as §1
T1 sequence (whole entry): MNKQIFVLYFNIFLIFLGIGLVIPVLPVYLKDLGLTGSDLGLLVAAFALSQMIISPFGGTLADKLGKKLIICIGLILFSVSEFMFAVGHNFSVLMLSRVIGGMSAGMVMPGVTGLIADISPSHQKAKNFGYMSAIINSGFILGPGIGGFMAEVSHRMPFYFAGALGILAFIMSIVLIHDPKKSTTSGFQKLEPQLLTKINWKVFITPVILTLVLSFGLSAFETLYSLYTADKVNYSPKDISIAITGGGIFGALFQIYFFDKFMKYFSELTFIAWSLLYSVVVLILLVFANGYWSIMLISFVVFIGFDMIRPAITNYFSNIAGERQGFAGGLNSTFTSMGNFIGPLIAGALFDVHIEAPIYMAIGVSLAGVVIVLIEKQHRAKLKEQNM

Staphylococcus aureus [5] = test: Bactericidal activity against wild type Staphylococcus aureus SA1199 at 10 ug/ml after 18 to 24 hrs by broth microdilution method; assay type: ADME, organism-based
Staphylococcus aureus [6] = test: Potentiation of ciprofloxacin-induced antibacterial activity against wild type Staphylococcus aureus SA1199 assessed as fold reduction in ciprofloxacin MIC at 25.3 uM after 18 to 24 hrs by broth microdilution method; assay type: functional; summary of the method: as §1
[7] = target: T1, Quinolone resistance protein NorA (Staphylococcus aureus); test: Inhibition of NorA in Staphylococcus aureus SA1199B assessed as potentiation of ciprofloxacin-induced antibacterial activity by measuring fold reduction in ciprofloxacin MIC at 25.3 uM after 18 to 24 hrs by broth microdilution method; summary of the method: as §1
[8] = target: T1, Quinolone resistance protein NorA (Staphylococcus aureus); test: Inhibition of NorA in Staphylococcus aureus SA1199B assessed as potentiation of ciprofloxacin-induced antibacterial activity by measuring fold reduction in ciprofloxacin MIC at 21 uM after 18 to 24 hrs by broth microdilution method; summary of the method: as §1
Staphylococcus aureus [9] = test: Potentiation of ciprofloxacin-induced antibacterial activity against wild type Staphylococcus aureus SA1199 assessed as fold reduction in ciprofloxacin MIC at 21 uM after 18 to 24 hrs by broth microdilution method; assay type: functional; summary of the method: as §1
Staphylococcus aureus [10] = test: Growth inhibition of Staphylococcus aureus SA1199B over-expressing NorA at 3.9 ug/ml after 18 to 24 hrs by broth microdilution method; assay type: organism-based
[11] = target: T1, Quinolone resistance protein NorA (Staphylococcus aureus); test: Inhibition of NorA in Staphylococcus aureus SA1199B assessed as potentiation of ciprofloxacin-induced antibacterial activity by measuring fold reduction in ciprofloxacin MIC at 8.5 uM after 18 to 24 hrs by broth microdilution method; summary of the method: as §1
Staphylococcus aureus [12] = test: Potentiation of ciprofloxacin-induced antibacterial activity against wild type Staphylococcus aureus SA1199 assessed as fold reduction in ciprofloxacin MIC at 8.5 uM after 18 to 24 hrs by broth microdilution method; assay type: functional; summary of the method: as §1
Staphylococcus aureus [13] = test: Growth inhibition of wild type Staphylococcus aureus SA1199 at 3.9 ug/ml after 18 to 24 hrs by broth microdilution method; assay type: organism-based
Staphylococcus aureus [14] = test: Growth inhibition of wild type Staphylococcus aureus SA1199 after 18 to 24 hrs by broth microdilution method; assay type: organism-based
Staphylococcus aureus [15] = test: Potentiation of ciprofloxacin-induced antibacterial activity against wild type Staphylococcus aureus SA1199 assessed as fold reduction in ciprofloxacin MIC at 81.3 uM after 18 to 24 hrs by broth microdilution method; assay type: functional; summary of the method: as §1
[16] = target: T1, Quinolone resistance protein NorA (Staphylococcus aureus); test: Inhibition of NorA in Staphylococcus aureus SA1199B assessed as potentiation of ciprofloxacin-induced antibacterial activity by measuring fold reduction in ciprofloxacin MIC at 81.3 uM after 18 to 24 hrs by broth microdilution method; summary of the method: as §1
Staphylococcus aureus [17] = test: Bactericidal activity against wild type Staphylococcus aureus SA1199 at 30 ug/ml after 18 to 24 hrs by broth microdilution method; assay type: ADME, organism-based; conditions: in vitro
Staphylococcus aureus [18] = test: Potentiation of ciprofloxacin-induced antibacterial activity against wild type Staphylococcus aureus SA1199 assessed as fold reduction in ciprofloxacin MIC at 32.9 uM after 18 to 24 hrs by broth microdilution method; assay type: functional
Staphylococcus aureus [19] = test: Potentiation of ciprofloxacin-induced antibacterial activity against wild type Staphylococcus aureus SA1199 assessed as fold reduction in ciprofloxacin MIC at 19.1 uM after 18 to 24 hrs by broth microdilution method; assay type: functional; summary of the method: as §1
[20] = target: T1, Quinolone resistance protein NorA (Staphylococcus aureus); test: Inhibition of NorA in Staphylococcus aureus SA1199B assessed as potentiation of ciprofloxacin-induced antibacterial activity by measuring fold reduction in ciprofloxacin MIC at 19.1 uM after 18 to 24 hrs by broth microdilution method; summary of the method: as §1
[21] = target: T1, Quinolone resistance protein NorA (Staphylococcus aureus); test: Potency index, ratio of compound effect to reserpine effect for inhibition of NorA in Staphylococcus aureus SA1199B assessed as potentiation of ciprofloxacin-induced antibacterial activity by measuring fold reduction in ciprofloxacin MIC
Staphylococcus aureus [22] = test: Potentiation of ciprofloxacin-induced antibacterial activity against wild type Staphylococcus aureus SA1199 assessed as fold reduction in ciprofloxacin MIC at 37.1 uM after 18 to 24 hrs by broth microdilution method; assay type: functional; summary of the method: as §1
Staphylococcus aureus [23] = test: Growth inhibition of Staphylococcus aureus SA1199B over-expressing NorA at 15.6 ug/ml after 18 to 24 hrs by broth microdilution method; assay type: organism-based
[24] = target: T1, Quinolone resistance protein NorA (Staphylococcus aureus); test: Inhibition of NorA in Staphylococcus aureus SA1199B assessed as potentiation of ciprofloxacin-induced antibacterial activity by measuring fold reduction in ciprofloxacin MIC at 37.1 uM after 18 to 24 hrs by broth microdilution method; summary of the method: as §1
[25] = target: T1, Quinolone resistance protein NorA (Staphylococcus aureus); test: Inhibition of NorA in Staphylococcus aureus SA1199B assessed as potentiation of ciprofloxacin-induced antibacterial activity by measuring fold reduction in ciprofloxacin MIC at 73 uM after 18 to 24 hrs by broth microdilution method; summary of the method: as §1
Staphylococcus aureus [26] = test: Potentiation of ciprofloxacin-induced antibacterial activity against wild type Staphylococcus aureus SA1199 assessed as fold reduction in ciprofloxacin MIC at 73 uM after 18 to 24 hrs by broth microdilution method; assay type: functional; summary of the method: as §1
[27] = target: T1, Quinolone resistance protein NorA (Staphylococcus aureus); test: Inhibition of NorA in Staphylococcus aureus SA1199B assessed as potentiation of ciprofloxacin-induced antibacterial activity by measuring fold reduction in ciprofloxacin MIC at 90.9 uM after 18 to 24 hrs by broth microdilution method; summary of the method: as §1
Staphylococcus aureus [28] = test: Potentiation of ciprofloxacin-induced antibacterial activity against wild type Staphylococcus aureus SA1199 assessed as fold reduction in ciprofloxacin MIC at 90.9 uM after 18 to 24 hrs by broth microdilution method; assay type: functional; summary of the method: as §1
Staphylococcus aureus [29] = test: Potentiation of ciprofloxacin-induced antibacterial activity against wild type Staphylococcus aureus SA1199 assessed as fold reduction in ciprofloxacin MIC at 80.6 uM after 18 to 24 hrs by broth microdilution method; assay type: functional; summary of the method: as §1
[30] = target: T1, Quinolone resistance protein NorA (Staphylococcus aureus); test: Inhibition of NorA in Staphylococcus aureus SA1199B assessed as potentiation of ciprofloxacin-induced antibacterial activity by measuring fold reduction in ciprofloxacin MIC at 80.6 uM after 18 to 24 hrs by broth microdilution method; summary of the method: as §1
[31] = target: T1, Quinolone resistance protein NorA (Staphylococcus aureus); test: Inhibition of NorA in Staphylococcus aureus SA1199B assessed as potentiation of ciprofloxacin-induced antibacterial activity by measuring fold reduction in ciprofloxacin MIC at 23 uM after 18 to 24 hrs by broth microdilution method; summary of the method: as §1
Staphylococcus aureus [32] = test: Potentiation of ciprofloxacin-induced antibacterial activity against wild type Staphylococcus aureus SA1199 assessed as fold reduction in ciprofloxacin MIC at 23 uM after 18 to 24 hrs by broth microdilution method; assay type: functional; summary of the method: as §1
Staphylococcus aureus [33] = test: Potentiation of ciprofloxacin-induced antibacterial activity against wild type Staphylococcus aureus SA1199 assessed as fold reduction in ciprofloxacin MIC at 22.9 uM after 18 to 24 hrs by broth microdilution method; assay type: functional; summary of the method: as §1
[34] = target: T1, Quinolone resistance protein NorA (Staphylococcus aureus); test: Inhibition of NorA in Staphylococcus aureus SA1199B assessed as potentiation of ciprofloxacin-induced antibacterial activity by measuring fold reduction in ciprofloxacin MIC at 22.9 uM after 18 to 24 hrs by broth microdilution method; summary of the method: as §1

| SMILES | GI50 at 72 h [2] [µM] | MNTC (Staphylococcus aureus [3]) [µM] | Activity (Staphylococcus aureus [5]) | Activity (Staphylococcus aureus [17]) | further results |
| --- | --- | --- | --- | --- | --- |
| CC(C)(C)OC(=O)N[C@@H](Cc1ccccc1)CN(CCc1ccccc1)C(=O)/C=C/c1ccccc1 | 17.3 | 20.6 | Non-Toxic |  | fold change (FC) (Staphylococcus aureus [1]): 1; fold change (FC) [4]: 1 to 2 |
| CC(C)(C)OC(=O)NCCN(CCc1ccccc1)C(=O)/C=C/c1ccccc1 | 54.7 | 25.3 | Non-Toxic |  | fold change (FC) (Staphylococcus aureus [6]): 1; fold change (FC) [7]: 2 |
| CC(C)[C@@H](CN(CCc1c[nH]c2ccccc12)C(=O)/C=C/c1ccccc1)NC(=O)OC(C)(C)C | 43.7 | 21 | Non-Toxic |  | fold change (FC) [8]: 4; fold change (FC) (Staphylococcus aureus [9]): 1 - 2 |
| Cl.N[C@@H](Cc1ccccc1)CN(CCc1c[nH]c2ccccc12)C(=O)/C=C/c1ccccc1 | 6.33 | 8.5 |  |  | growth inhibition (GI) (Staphylococcus aureus [10]): Toxic; fold change (FC) [11]: 2; fold change (FC) (Staphylococcus aureus [12]): 2; growth inhibition (GI) (Staphylococcus aureus [13]): Toxic; MIC (Staphylococcus aureus [14]): 15.7 µg/mL |
| Cl.NCCN(CCc1c[nH]c2ccccc12)C(=O)/C=C/c1ccccc1 | 20.7 | 81.3 |  | Non-Toxic | fold change (FC) (Staphylococcus aureus [15]): 2; fold change (FC) [16]: 2 |
| COC(=O)[C@H]1[C@H]2C[C@@H]3c4[nH]c5cc(OC)ccc5c4CCN3C[C@H]2C[C@@H](OC(=O)c2cc(OC)c(OC)c(OC)c2)[C@@H]1OC [RESERPINE] | 14.7 | 32.9 |  |  | fold change (FC) (Staphylococcus aureus [18]): 2 |
| CC(C)(C)OC(=O)N[C@@H](Cc1ccccc1)CN(CCc1c[nH]c2ccccc12)C(=O)/C=C/c1ccccc1 | 70 | 19.1 | Non-Toxic |  | fold change (FC) (Staphylococcus aureus [19]): 1 - 2; fold change (FC) [20]: 4 to 8; Ratio [21]: 2 |
| Cl.N[C@@H](Cc1ccccc1)CN(CCc1ccccc1)C(=O)/C=C/c1ccccc1 | 6.5 | 37.1 |  |  | fold change (FC) (Staphylococcus aureus [22]): 2 - 4; growth inhibition (GI) (Staphylococcus aureus [23]): Toxic; fold change (FC) [24]: 2; MIC (Staphylococcus aureus [14]): 62.5 µg/mL |
| CC(C)[C@H](N)CN(CCc1c[nH]c2ccccc12)C(=O)/C=C/c1ccccc1.Cl | 25.3 | 73 |  | Non-Toxic | fold change (FC) [25]: 4; fold change (FC) (Staphylococcus aureus [26]): 2 - 4 |
| Cl.NCCN(CCc1ccccc1)C(=O)/C=C/c1ccccc1 | 73.3 | 90.9 |  | Non-Toxic | fold change (FC) [27]: 1; fold change (FC) (Staphylococcus aureus [28]): 1 - 2 |
| CC(C)[C@H](N)CN(CCc1ccccc1)C(=O)/C=C/c1ccccc1.Cl | 52.4 | 80.6 |  | Non-Toxic | fold change (FC) (Staphylococcus aureus [29]): 1 - 2; fold change (FC) [30]: 2 |
| CC(C)(C)OC(=O)NCCN(CCc1c[nH]c2ccccc12)C(=O)/C=C/c1ccccc1 | 35.3 | 23 | Non-Toxic |  | fold change (FC) [31]: 4; fold change (FC) (Staphylococcus aureus [32]): 2 |
| CC(C)[C@@H](CN(CCc1ccccc1)C(=O)/C=C/c1ccccc1)NC(=O)OC(C)(C)C | 40.7 | 22.9 | Non-Toxic |  | fold change (FC) (Staphylococcus aureus [33]): 1 - 2; fold change (FC) [34]: 2 |
